Source: ChEMBL document CHEMBL2311482, “Antiproliferative and apoptotic effects of compounds from the flower of Mammea siamensis (Miq.) T. Anders. on human cancer cell lines” (Bioorg Med Chem Lett, 2013)
Calls of active or inactive are those of the source. No cut-off for these calls is given here.

Tests used:
HL-60 [1] = assay: Induction of apoptosis in human HL60 cells assessed as DNA fragmentation at 12.5 uM after 24 hrs by agarose gel electrophoresis; type: functional, cell-based
Summary of the method: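 HL-60 cells treated with 12.5 µM compound for 24 h; DNA extracted and laddering resolved by agarose gel electrophoresis against a 100 bp marker; representative of three independent experiments.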

[2] = Cytotoxicity against human HF19 cells assessed as cell viability after 24 hrs by MTT assay; type: cell-based; conditions: HF19, 24 h
Summary of the method: (§1)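 Cells exposed to compounds at 3.125 to 50 µM for 24 h; proliferation read by MTT assay; IC50 (µM) reported. Panel: leukemia lines HL-60, U937, THP-1, Jurkat; stomach KATO III; colon HCT-15; hepatoma HepG2; normal skin fibroblasts NB1RGB and HF-19.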

[3] = Cytotoxicity against human NB1RGB cells assessed as cell viability after 24 hrs by MTT assay; type: cell-based; summary of the method: as §1
HepG2 = assay: Cytotoxicity against human HepG2 cells assessed as cell viability after 24 hrs by MTT assay; type: functional, cell-based; conditions: HepG2, 24 h; summary of the method: as §1
HCT-15 = assay: Cytotoxicity against human HCT15 cells assessed as cell viability after 24 hrs by MTT assay; type: functional, cell-based; conditions: HCT-15, 24 h; summary of the method: as §1
[4] = Cytotoxicity against human KATO III cells assessed as cell viability after 24 hrs by MTT assay; type: functional, cell-based; summary of the method: as §1
Jurkat = assay: Cytotoxicity against human Jurkat cells assessed as cell viability after 24 hrs by MTT assay; type: functional, cell-based; summary of the method: as §1
THP-1 = assay: Cytotoxicity against human THP1 cells assessed as cell viability after 24 hrs by MTT assay; type: functional, cell-based; conditions: THP-1, 24 h; summary of the method: as §1
U-937 = assay: Cytotoxicity against human U937 cells assessed as cell viability after 24 hrs by MTT assay; type: functional, cell-based; conditions: U-937, 24 h; summary of the method: as §1
HL-60 [5] = assay: Cytotoxicity against human HL60 cells assessed as cell viability after 24 hrs by MTT assay; type: functional, cell-based; conditions: HL-60, 24 h; summary of the method: as §1
HL-60 [6] = assay: Induction of apoptosis in human HL60 cells assessed as chromatin condensation at 12.5 uM after 24 hrs by Hoechst 33258 staining-based fluorescent microscopy; type: functional, cell-based
Summary of the method: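 Nuclear morphology: HL-60 cells treated 24 h with 12.5 µM compound, stained with Hoechst 33258, and viewed by fluorescence microscopy at ×400; representative of three independent experiments.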

HL-60 [7] = assay: Induction of apoptosis in human HL60 cells assessed as DNA fragmentation at 12.5 uM after 24 hrs by agarose gel electrophoresis in presence of caspase inhibitior Z-VAD-FMK and Z-DEVD-FMK; type: functional, cell-based
Summary of the method: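 HL-60 cells pretreated 1 h with 50 µM caspase inhibitor (z-VAD-FMK, broad; z-DEVD-FMK, caspase-3), then given 12.5 µM compound for 24 h; DNA fragmentation by agarose gel electrophoresis; representative of three independent experiments.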

HL-60 [8] = assay: Induction of apoptosis in human HL60 cells assessed as activation of caspase 3 at 12.5 uM by Western blot analysis; type: functional, cell-based; conditions: TDE = time-dependent effect
Summary of the method: (§2)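 HL-60 cells given 12.5 µM compound for 6–24 h, then lysed; caspase-3 and PARP (cleavage) probed by Western blot with β-actin as loading control; representative of three independent experiments.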

HL-60 [9] = assay: Induction of apoptosis in human HL60 cells assessed as PARP cleavage at 12.5 uM by Western blot analysis; type: functional, cell-based; conditions: TDE = time-dependent effect; summary of the method: as §2
HL-60 [10] = assay: Induction of apoptosis in human HL60 cells assessed as DNA fragmentation at 12.5 uM by agarose gel electrophoresis; type: functional, cell-based; conditions: TDE = time-dependent effect
Summary of the method: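 Time course: HL-60 cells exposed to 12.5 µM compound for 6–24 h; DNA fragmentation assessed by agarose gel electrophoresis; representative of three independent experiments.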

| SMILES | Activity (HL-60 [1]) | IC50 [2] | IC50 [3] | IC50 (HepG2) | IC50 (HCT-15) | IC50 [4] | IC50 (Jurkat) | IC50 (THP-1) | IC50 (U-937) | IC50 (HL-60 [5]) | Activity (HL-60 [6]) | Activity (HL-60 [7]) | Activity (HL-60 [8]) | Activity (HL-60 [9]) | Activity (HL-60 [10]) |
| --- | --- | --- | --- | --- | --- | --- | --- | --- | --- | --- | --- | --- | --- | --- | --- |
| CCCC(=O)c1c2c(c3oc(=O)cc(CCC)c3c1O)C=CC(C)(C)O2 | inactive | > 50 µM | > 50 µM | > 50 µM | > 50 µM | > 50 µM | > 50 µM | > 50 µM | 47.6 µM | 37.2 µM | – | – | – | – | – |
| O=c1cc(-c2ccc(O)cc2)oc2cc(O)c([C@@H]3O[C@H](CO)[C@@H](O)[C@H](O)[C@H]3O)c(O)c12 [ISOVITEXIN] | inactive | > 50 µM | > 50 µM | > 50 µM | > 50 µM | > 50 µM | > 50 µM | > 50 µM | > 50 µM | > 50 µM | – | – | – | – | – |
| CCC(C)C(=O)c1c(O)c(CC=C(C)C)c(O)c2c([C@@H](O)CC)cc(=O)oc12 (some centres not stated) | Active | > 50 µM | > 50 µM | > 50 µM | > 50 µM | 24.1 µM | 29.9 µM | 9.23 µM | 18.8 µM | 13.7 µM | Active | – | – | – | – |
| CCC(C)C(=O)c1c(O)c(C/C=C(\C)CCC=C(C)C)c(O)c2c([C@@H](O)CC)cc(=O)oc12 (some centres not stated) [SURANGIN C] | Active | > 50 µM | > 50 µM | > 50 µM | > 50 µM | 10.6 µM | 23.1 µM | 21.5 µM | 27.6 µM | 13.3 µM | Active | – | – | – | – |
| CCCC(=O)c1c(O)c(C/C=C(\C)CCC=C(C)C)c(O)c2c([C@@H](O)CC)cc(=O)oc12 [KAYEASSAMIN A] | Active | > 50 µM | > 50 µM | > 50 µM | > 50 µM | 12 µM | 19.8 µM | 16.7 µM | 19.9 µM | 11.9 µM | Active | inactive | tde | tde | tde |
| O=c1cc(-c2ccc(O)c(-c3c(O)cc(O)c4c(=O)cc(-c5ccc(O)cc5)oc34)c2)oc2cc(O)cc(O)c12 [AMENTOFLAVONE] | inactive | > 50 µM | > 50 µM | > 50 µM | > 50 µM | > 50 µM | > 50 µM | > 50 µM | > 50 µM | > 50 µM | – | – | – | – | – |
| CCC(C)C(=O)c1c(O)c2c(c3c([C@@H](O)CC)cc(=O)oc13)OC(C(C)(C)O)C2 (some centres not stated) | inactive | > 50 µM | > 50 µM | > 50 µM | > 50 µM | > 50 µM | > 50 µM | 40.6 µM | 33.4 µM | 29.2 µM | – | – | – | – | – |
